mABHD4 FP: inhibits mouse alpha/beta hydrolase domain 4; AID 720543; 370,000 tested, 0.54% active; Q8VD66; purified mABHD4, FP-Rh probe fluorescence polarization; inhibition, % at 8.92 µM;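 active means inhibition exceeding the mean over every tested compound plus 3 SD, cut at about 30% in these data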
Target sequence (Q8VD66 whole entry, looked up, the tested form may be a part): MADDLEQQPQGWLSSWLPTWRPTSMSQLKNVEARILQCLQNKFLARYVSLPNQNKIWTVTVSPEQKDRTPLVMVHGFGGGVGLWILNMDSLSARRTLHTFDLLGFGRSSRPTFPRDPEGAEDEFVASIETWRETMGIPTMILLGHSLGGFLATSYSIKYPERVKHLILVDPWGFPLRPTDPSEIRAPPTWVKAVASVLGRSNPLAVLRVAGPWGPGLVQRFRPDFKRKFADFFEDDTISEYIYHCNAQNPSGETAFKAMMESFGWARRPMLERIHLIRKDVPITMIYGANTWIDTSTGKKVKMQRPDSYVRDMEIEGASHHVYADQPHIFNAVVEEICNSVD
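Doses – 8.92 µM, single dose · Material – wild-type mouse ABHD4 protein · Replication – single well per compound (singlicate) · Measure – percent inhibition of probe binding, normalized to plate controls · Schedule – 45 min compound pre-incubation plus 60 min probe step, 25 °C · Detection – fluorescence polarization with parallel and perpendicular emission, 525/598 nm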
SIAE primary: blocks human sialic acid acetylesterase; AID 1053197; 370,000 tested, 0.69% active; inhibition, % at 9.66 µM; SIAE FP-Rh probe binding, fluorescence polarization; Q9HAT2;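 active means inhibition above a cutoff: mean of compounds within the control limits plus 3 SD of those, cut at about 17% in these data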
PRMT1 FP inh: blocks human protein arginine methyltransferase 1; recombinant PRMT1, activity-based probe fluorescence polarization; Q99873; inhibition, % at 2.79 µM; 370,000 tested, 1.3% active;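 active means inhibition above about 21% made by adding two undisclosed values, limit read from the data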
TCR-CD3 inh: human TCR-CD3 binding inhibition; AID 651800; 360,000 tested, 0.37% active; TAMRA-labeled TCR probe fluorescence, biochemical; inhibition, % at 9.4 µM; in the data active means inhibition above about 19%;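 further: recombinant mutant TCR 2C K166C tagged with TAMRA read by polarization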
HTRA1 inh: HTRA1 (human) protease inhibition. Q92743. recombinant HTRA1, FP-rhodamine activity-based probe, fluorescence polarization. inhibition, % at 5.96 µM. 340,000 tested, 0.5% active. AID 504803; in the data active means inhibition above about 36%
ABHD4 confirm: confirmation of mouse ABHD4 inhibitors; shares compounds with mABHD4 FP; purified mABHD4, FP-Rh probe fluorescence polarization; inhibition, % at 8.92 µM; 1,800 tested, 55% active;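 active means mean inhibition across replicates above the hit cutoff set in the primary screen, cut at about 30% in these data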
SIAE inh conf: confirmation of human SIAE inhibitors; shares compounds with SIAE primary; SIAE FP-Rh activity-based probe, fluorescence polarization; 2,300 tested, 13% active; inhibition, % at 9.66 µM;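 active means mean inhibition of the replicates above the hit cutoff set in the primary screen, cut at about 17% in these data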;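 further: inhibitors lower polarization as more probe stays unbound to SIAE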
A number is an active result. Sampled rows, rich in hits. Any-hit rate of the full collection: about 2.5%.

O=C(NC1CCCC1)C1CC(O)CN1C(=O)Nc1ccccc1 (stereo unspecified) was read as mABHD4 FP inactive, SIAE primary inactive, PRMT1 FP inh inactive, TCR-CD3 inh inactive and HTRA1 inh inactive.
CCOC(=O)Cc1cc(=O)c2c(=O)n(-c3ccccc3)[nH]c2[nH]1 was read as mABHD4 FP 57, SIAE primary 18, PRMT1 FP inh inactive, TCR-CD3 inh inactive, HTRA1 inh inactive, ABHD4 confirm inactive and SIAE inh conf inactive.
Cc1nn(Cc2ccccc2)c(C)c1C(=O)N1CCN(S(=O)(=O)/C=C/c2ccccc2)CC1 was read as mABHD4 FP inactive, SIAE primary inactive, PRMT1 FP inh inactive, TCR-CD3 inh inactive and HTRA1 inh inactive.
CC(OC(=O)c1cccs1)C(=O)Nc1nc(-c2ccccc2)cs1 (stereo unspecified) was read as mABHD4 FP inactive, SIAE primary inactive, PRMT1 FP inh inactive, TCR-CD3 inh inactive and HTRA1 inh inactive.
COc1ccc(CNC(=O)CCC(=O)Nc2nnc(CC(C)C)s2)cc1 was read as mABHD4 FP inactive, SIAE primary inactive, PRMT1 FP inh inactive, TCR-CD3 inh inactive and HTRA1 inh inactive.
`CC(NC(=O)c1ccc(-c2cc(C(F)(F)F)ccc2Cl)o1)c1ccccc1` (stereo unspecified) gave mABHD4 FP inactive, SIAE primary inactive, PRMT1 FP inh inactive, TCR-CD3 inh inactive and HTRA1 inh inactive.
Screening CCN1CCSc2ccc(C(=O)NCc3cccc(Br)c3)cc21 returned mABHD4 FP inactive, SIAE primary inactive, PRMT1 FP inh inactive, TCR-CD3 inh inactive and HTRA1 inh inactive.
For O=S(=O)(Nc1ccccn1)c1cnc(Cl)c(Br)c1 the results were mABHD4 FP inactive, SIAE primary inactive, PRMT1 FP inh inactive, TCR-CD3 inh inactive and HTRA1 inh inactive.
Screening COc1cccc(/C=N/NC(=O)c2cc3c(OC)ccc(OC)c3[nH]2)c1O returned mABHD4 FP 37, SIAE primary 34, PRMT1 FP inh inactive, TCR-CD3 inh inactive, HTRA1 inh inactive, ABHD4 confirm 62 and SIAE inh conf inactive.
`COc1ccc2[nH]c3c(C)c4ccncc4c(C)c3c2c1` gave mABHD4 FP 32, SIAE primary 21, PRMT1 FP inh inactive, TCR-CD3 inh inactive, HTRA1 inh inactive, ABHD4 confirm 57 and SIAE inh conf 20.
Screening CN(C)S(=O)(=O)c1ccc(SCC(=O)N2CC(=O)Nc3ccccc32)nc1 returned mABHD4 FP inactive, SIAE primary 17, PRMT1 FP inh inactive, TCR-CD3 inh inactive, HTRA1 inh inactive and SIAE inh conf inactive.
`COCc1cc(N2CCN(C(=O)OC(C)(C)C)C[C@@H]2C)ccc1N1C[C@@H](C)O[C@@H](C)C1` gave mABHD4 FP inactive, SIAE primary inactive, PRMT1 FP inh inactive and TCR-CD3 inh inactive.
For O=C(O)c1cccc(N/N=C/c2cc(Br)cc(Br)c2O)c1 the results were mABHD4 FP 56, SIAE primary 31, PRMT1 FP inh inactive, TCR-CD3 inh inactive, HTRA1 inh inactive, ABHD4 confirm 80 and SIAE inh conf inactive.
`O=C(N/N=C/c1ccccc1O)c1ccc2c(c1)OCO2` gave mABHD4 FP inactive, SIAE primary inactive, PRMT1 FP inh inactive, TCR-CD3 inh inactive and HTRA1 inh inactive.
For C=CCNC(=O)CN1C(=O)CSc2ccc(S(=O)(=O)N3CCOCC3)cc21 the results were mABHD4 FP inactive, SIAE primary inactive, PRMT1 FP inh inactive, TCR-CD3 inh inactive and HTRA1 inh inactive.
For Oc1cccc2c(NC(=S)Nc3ccc(SC(F)F)cc3)cccc12 the results were mABHD4 FP 40, SIAE primary 19, PRMT1 FP inh inactive, TCR-CD3 inh inactive, HTRA1 inh inactive, ABHD4 confirm inactive and SIAE inh conf inactive.
`O=[N+]([O-])c1cc(/C=N/Nc2nc3ccccc3[nH]2)c(O)cc1O` gave mABHD4 FP 49, SIAE primary 23, PRMT1 FP inh inactive, TCR-CD3 inh inactive, ABHD4 confirm 72 and SIAE inh conf 22.
For O=C(NNc1c2ccccc2nc2ccccc12)c1ccc(O)cc1O the results were mABHD4 FP 35, SIAE primary 28, PRMT1 FP inh inactive, TCR-CD3 inh inactive, HTRA1 inh inactive, ABHD4 confirm 62 and SIAE inh conf inactive.
C(=C\c1ccccc1)/C=N/Nc1nc2ccccc2[nH]1 was read as mABHD4 FP 32, SIAE primary 22, PRMT1 FP inh inactive, TCR-CD3 inh inactive, HTRA1 inh inactive, ABHD4 confirm 33 and SIAE inh conf 18.
`CN(Cc1ccccc1)S(=O)(=O)c1cccc(C(=O)OCc2cccc(C(F)(F)F)c2)c1` gave mABHD4 FP inactive, SIAE primary inactive and PRMT1 FP inh inactive.
COc1cc(/C=N/NC(=O)C(Cc2c[nH]c3ccccc23)NC(=O)OCC(C)C)cc([N+](=O)[O-])c1O (stereo unspecified) was read as mABHD4 FP 36, SIAE primary 55, PRMT1 FP inh inactive, TCR-CD3 inh inactive, HTRA1 inh inactive, ABHD4 confirm 49 and SIAE inh conf 44.
`CC(C)(C)c1ccc(C(=O)Nc2cc(Cl)c(F)cc2C(=O)O)cc1` gave mABHD4 FP inactive, SIAE primary inactive and PRMT1 FP inh inactive.
Screening O=C(O)c1ccc(N/N=C/c2ccc(-c3ccc(Cl)cc3Cl)o2)cc1 returned mABHD4 FP 57, SIAE primary 18, PRMT1 FP inh inactive, TCR-CD3 inh inactive, HTRA1 inh inactive, ABHD4 confirm 67 and SIAE inh conf 20.
NC(=O)NC(=O)CSc1ccccc1 was read as mABHD4 FP inactive, SIAE primary inactive, PRMT1 FP inh inactive, TCR-CD3 inh inactive and HTRA1 inh inactive.
For O=C1CC(N(O)C2CC(=O)N(Cc3ccccc3)C2=O)C(=O)N1Cc1ccccc1 (stereo unspecified) the results were mABHD4 FP inactive, SIAE primary inactive, PRMT1 FP inh inactive, TCR-CD3 inh inactive and HTRA1 inh inactive.
For N#CCSc1nc(Nc2ccc3c(c2)OCO3)c2ccccc2n1 the results were HTRA1 inh inactive.
`COC(=O)c1c(Cl)c2n3ccccc3c(C)c(-c3ccccc3)c-2c1C(=O)OC` gave mABHD4 FP 44, SIAE primary 21, PRMT1 FP inh 34, TCR-CD3 inh inactive, HTRA1 inh inactive, ABHD4 confirm inactive and SIAE inh conf inactive.
Screening COC(=O)Cc1csc(Nc2ccc(F)c(Cl)c2)n1 returned mABHD4 FP 36, SIAE primary 22, PRMT1 FP inh inactive, TCR-CD3 inh inactive, HTRA1 inh inactive, ABHD4 confirm inactive and SIAE inh conf inactive.
Screening CCc1cccc(NC(=O)CCc2c(C)nn(-c3ccc(N4CCOCC4)nn3)c2C)c1 returned mABHD4 FP inactive, SIAE primary inactive, PRMT1 FP inh inactive, TCR-CD3 inh inactive and HTRA1 inh inactive.
C/C(=N/Nc1ccc(C(=O)O)cc1)c1ccc2c(c1)Nc1ccccc1S2 was read as mABHD4 FP 56, SIAE primary 17, PRMT1 FP inh inactive, TCR-CD3 inh inactive, HTRA1 inh inactive, ABHD4 confirm 81 and SIAE inh conf 28.
